Source: PubChem BioAssay (several laboratories)
Shown are actives, neighbours in structure and some others; about 3% of the full set was active somewhere.
Rad51 HR inh: Rad51 (human) homologous recombination inhibition. 200,000 tested, 0.085% active. hRad51 DNA strand exchange, fluorescence dequenching. inhibition, % at 10 µM. Q06609. AID 1385;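 active means inhibition above 40% at the single screening dose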;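 further: 0% = DMSO control wells and 100% = blanks with heterologous ssDNA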
Target sequence (Q06609 whole entry, looked up): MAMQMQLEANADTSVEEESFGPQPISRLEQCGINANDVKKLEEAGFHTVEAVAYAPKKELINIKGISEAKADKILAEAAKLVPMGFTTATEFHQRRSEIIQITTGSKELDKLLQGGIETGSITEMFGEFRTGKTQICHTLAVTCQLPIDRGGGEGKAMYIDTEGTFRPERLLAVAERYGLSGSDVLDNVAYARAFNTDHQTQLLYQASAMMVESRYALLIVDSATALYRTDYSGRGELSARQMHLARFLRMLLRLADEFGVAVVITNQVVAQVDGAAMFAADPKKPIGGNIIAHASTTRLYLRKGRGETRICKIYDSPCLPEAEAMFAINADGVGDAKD
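Material: human Rad51–ssDNA filaments; Probe or stimulus: labelled 47-mer dsDNA for strand exchange; Doses: single 10 µM dose; Incubation: 37 °C 15-min filament assembly, 30-min compound preincubation, 15-min exchange; Technique: FRET fluorescence dequenching, excitation 485 nm, emission 520 nm; Measure: Fluorescence-based percent inhibition, control- and blank-normalised; Benchmarks: plate control and blank wells.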
PKD1 inh: blocks activity of human protein kinase D1. Q15139. PKD1 kinase fluorescence polarization assay. inhibition, % (concentration not given with the values). 200,000 tested, 0.056% active. AID 797; in the data active means inhibition above about 50%
ROMK primary: modulators of human ROMK potassium channel; Tet-inducible ROMK, thallium flux fluorescence; actives lie on both sides; B-score at 10 µM; 130,000 tested, 2% active; AID 1918;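 active means signal ratio slope over the read window, or its plate-corrected B-score, at least 3 SD from the plate mean, either direction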;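 further: B-score of the F/F0 ratio slope over 7 to 12 s after thallium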
KCC2 mod: KCC2 (human) Cl- transport modulation. Q9H2X9. 190,000 tested, 2.2% active. KCC2 cells, thallium flux FluoZin-2 fluorescence. AID 1456. B-score of Tl+ flux slope (higher = more flux/activation; lower = inhibition) at 10 µM;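 active means thallium flux slope and its plate-corrected score both differing from the plate sample mean at a set confidence after two filtering rounds, in either direction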;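 further: slope of fluorescence scaled to starting intensity during 10 to 20 s after thallium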
KCC2 secondary: confirmation of human KCC2 transport modulators; 3,700 tested, 15% active; AID 1713; normalised thallium flux (F/F0 slope) at 10 µM; shares compounds with KCC2 mod; HEK293-KCC2, thallium flux, FluoZin2 fluorescence; stronger effect = higher value;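 active means thallium flux slope above the same plate's solvent-only control mean plus 3 SD; inconclusive means the two replicate wells disagree; inactive means no significant difference from solvent-only control wells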
KCC2 bumet counter: thallium flux despite bumetanide block in KCC2 cells, secondary assay 3; AID 1714; shares compounds with KCC2 mod; 3,700 tested, 49% active; normalized thallium flux at 10 µM; HEK293-KCC2 + bumetanide/ouabain, thallium flux FluoZin2; stronger effect = higher value;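 active means thallium entry rate above the same plate's blocked-transporter control wells by more than 3 SD; inconclusive means the two repeat wells disagree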;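 further: raw slope of fluorescence over initial fluorescence between 10 and 20 s after thallium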
KCC2 secondary2: confirmation of human KCC2 transport modulators; shares compounds with KCC2 mod; HEK293-KCC2, thallium flux FluoZin2 fluorescence; actives lie on both sides; F/F0 rise rate, 10–20 s post-thallium; AID 1715; normalized thallium flux at 10 µM; 3,700 tested, 23% active;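 active means thallium flux slope more than 3 SD above or below the plate's solvent-only control mean, mostly below; inconclusive means the two repeat wells disagreed; inactive means no significant shift from solvent-only controls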;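 further: raw slope with 0.1% DMSO as baseline and bumetanide as block control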
HEK293 Tl flux: parental HEK flux effect, counter-screen; shares compounds with KCC2 mod; HEK293 parental cells, thallium flux FluoZin2, ouabain; baseline-ratio fluorescence slope, 10–20 s after thallium; thallium flux rate (normalised fluorescence) at 10 µM; 3,700 tested, 46% active; AID 1716;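 active means thallium flux rate significantly above the same plate's solvent-only control wells, beyond their mean plus 3 SD; inconclusive means the two replicate wells gave conflicting results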
KCC2 ouabain: KCC2 (human) modulation, ouabain retest; shares compounds with KCC2 mod; HEK293-KCC2, thallium flux FluoZin2 fluorescence; bidirectional: low = inhibitor, high = activator; raw Tl+ flux slope (below DMSO = inhibition, above = activation) at 10 µM; 3,700 tested, 48% active; AID 1717;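 active means thallium flux slope beyond 3 SD from same-plate DMSO control mean in most replicates, usually higher, sometimes lower; inconclusive means repeat tests gave conflicting results; inactive means no significant difference from controls in most replicates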;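 further: slope of initial-normalized fluorescence between seconds 10 and 20 after thallium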
HEK293 Tl flux2: parental HEK flux effect, counter-screen 2. shares compounds with KCC2 mod. HEK293 parental, thallium flux FluoZin-2 fluorescence slope. thallium flux slope at 10 µM. 3,700 tested, 33% active;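 active means thallium flux slope above the same plate's solvent-control mean plus 3 SD in both duplicate wells; inconclusive means duplicate wells that disagreed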;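 further: run without ouabain in cells lacking the KCC2 cotransporter; slope of fluorescence scaled to its starting value between 10 and 20 s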
Active calls of the source: *; ? = inconclusive; nt = no result given.

SMILES	Rad51 HR inh	PKD1 inh	ROMK primary	KCC2 mod	KCC2 secondary	KCC2 bumet counter	KCC2 secondary2	HEK293 Tl flux	KCC2 ouabain	HEK293 Tl flux2
CC1=CC(C)(C)n2c(O)c(N=NC(N)=S)c3cc(C)cc1c32	6	-13	-0.91	8.7*	0.012*	0.033*	0.03	0.016*	?	0.011*
COc1cccc(C(=O)Nc2nnc(-c3ccc(Cl)cc3)o2)c1	5	nt	nt	46*	?	0.11*	0.095*	0.095*	0.1*	0.089*
Cn1nc(C(=O)Nc2ccc(S(=O)(=O)N3CCOCC3)cc2)c2ccccc2c1=O	-2	6	-1.3	0.88	nt	nt	nt	nt	nt	nt
O=C(/C=C/c1cn(CC(O)CN2CCCCC2)c2ccccc12)c1cccs1 (stereo not given)	-27	3	nt	4.6*	0.0083	0.0059	0.024*	0.0068	0.016*	0.0084
CCCn1nnc(NC(=O)c2ccc(-c3cccc(Cl)c3)o2)n1	1	-5	nt	-1.5	nt	nt	nt	nt	nt	nt
Cc1cc(NC(=O)COC(=O)C(Nc2ccc(C(F)(F)F)cc2Cl)C(C)C)no1 (stereo not given)	5	2	nt	-7.2*	0.0077	0.0036	0.034	0.007	0.02	0.0088
Cc1ccc(NC(=O)C2CCCN2C(=O)OC(C)(C)C)cc1C (stereo not given)	29	nt	nt	-0.32	nt	nt	nt	nt	nt	nt
COc1ccc(S(=O)(=O)N(C)CC(=O)N2CCN(Cc3ccccc3)CC2)cc1C	4	-2	nt	-4.1*	0.011	0.006	0.026*	0.0039	0.015*	0.012
O=C(NC1CC1)C1CCCN1S(=O)(=O)c1ccc2ccccc2c1 (stereo not given)	-4	-10	0.15	-0.00079	nt	nt	nt	nt	nt	nt
COC(=O)c1sc(NC(=S)NC(=O)c2ccccc2F)nc1C	-5	0	1.2	36*	0.0079	0.037*	?	0.033*	0.04*	0.022*
O=C(Nc1cccc(Cl)c1)c1cccc(Oc2ccc([N+](=O)[O-])cc2Cl)c1	2	-3	nt	0.18	nt	nt	nt	nt	nt	nt
Cc1ccccc1NC(=O)C(=O)N/N=C/c1cccc(Br)c1	-9	-5	0.33	0.68	nt	nt	nt	nt	nt	nt
C=C(C)Cn1c(CCCNC(=O)CC)nc2ccccc21	-2	-10	nt	-5*	0.0085	0.0065	0.033	0.0079	0.023	0.011
O=C(NC(=S)Nc1ccccc1[N+](=O)[O-])c1ccccc1Cl	nt	nt	nt	19*	?	0.034*	0.035	0.019*	0.03*	0.013*
O=C(Nc1ncn[nH]1)c1cccc(S(=O)(=O)N2CCOCC2)c1	1	6	-0.79	2.1	nt	nt	nt	nt	nt	nt
COc1ccc(C2CCCN2C(=O)Nc2ccc(Cl)cc2)cc1OC (stereo not given)	3	2	nt	-3.3*	0.0066	0.0049	0.03	0.0075	?	0.011
CCOC(=O)c1cnc2c(C)cccc2c1NCc1ccco1	nt	-2	-1.3	0.25	nt	nt	nt	nt	nt	nt
Cn1c(SCc2ccccc2F)nnc1-c1ccccn1	30	3	0.018	0.2	nt	nt	nt	nt	nt	nt
COc1ccc(C2CC(c3ccccc3)n3nc(NC(=O)c4cccs4)nc3N2)cc1 (stereo not given)	nt	2	nt	-3.3*	0.0073	0.0067	0.032	0.0078	0.018	0.011
CCSc1nnc(NC(=O)[C@@H](NC(=O)c2cc(OC)cc(OC)c2)C(C)C)s1	8	-2	0.27	0.019	nt	nt	nt	nt	nt	nt
Cc1ccc(S(=O)(=O)N(CC(=O)O)Cc2ccccc2)cc1	-3	6	0.35	0.011	nt	nt	nt	nt	nt	nt
Cc1cccnc1NC(=S)NC(=O)c1cccs1	-1	0	nt	nt	nt	nt	nt	nt	nt	nt
